Results from ChEMBL document CHEMBL4000155, “Synthesis and Antileukemic Activities of Piperlongumine and HDAC Inhibitor Hybrids against Acute Myeloid Leukemia Cells” (J Med Chem, 2016).
Calls of active or inactive are those of the source. The rule behind the calls is not given here.

Legend:
U-937 [1] = test: Effect on SAHA-induced apoptosis in p53 null human U937 cells assessed as increase in Bim EL expression level by measuring ratio of Bim EL to beta-actin level at 2 uM after 24 hrs by Western blot analysis relative to control; type: functional
Summary of the method: (§1)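 U937 cells treated 24 h, alone or PL+SAHA. Whole-cell lysates (protease/phosphatase inhibitors) immunoblotted for γH2AX, CHK1, RAD51, Bim and XIAP. Band densitometry normalised to β-actin, then expressed as fold change relative to the untreated control.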

U-937 [2] = test: Induction of apoptosis in p53 null human U937 cells assessed as caspase 3 cleavage at 2 uM after 24 hrs in presence of SAHA by Western blot analysis; type: functional, cell-based
Summary of the method: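 U937 cells exposed for 24 h. Lysates with protease/phosphatase inhibitors were separated by SDS-PAGE, transferred to PVDF and probed for PARP and cleaved caspase-3, with β-actin as loading control.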

U-937 [3] = test: Effect on SAHA-induced DNA damage in p53 null human U937 cells assessed as decrease in Rad51 expression level by measuring ratio of Rad51 to beta-actin level at 2 uM after 24 hrs by Western blot analysis relative to control; type: functional; summary of the method: as §1
U-937 [4] = test: Induction of DNA damage in p53 null human U937 cells assessed as decrease in Rad51 expression level by measuring ratio of Rad51 to beta-actin level at 2 uM after 24 hrs by Western blot analysis relative to control; type: functional; summary of the method: as §1
U-937 [5] = test: Cytotoxicity against p53 null human U937 cells assessed as decrease in cell viability at 0.5 to 5 uM after 24 hrs by MTT assay; type: functional, cell-based
Summary of the method: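 MCF-10A (DMEM/F12, 5% horse serum, hydrocortisone, cholera toxin, insulin, EGF) and U937 (RPMI 1640, 10% FBS) were exposed to 0.5–5 μM, alone or PL+SAHA 1:1, for 24 h. MTT 0.05 mg/mL, 3 h at 37 °C, DMSO solubilization, A570. Viability given as mean ± SD of four to six independent experiments. DMSO <0.1% vehicle control.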

| SMILES | Ratio (U-937 [1]) | Activity (U-937 [2]) | Ratio (U-937 [3]) | Ratio (U-937 [4]) | Activity (U-937 [5]) |
| --- | --- | --- | --- | --- | --- |
| COc1cc(/C=C/C(=O)N2CCC=CC2=O)cc(OC)c1OC [PIPLARTINE] | 1.8 | Active | 0.9 |  |  |
| COc1cc(/C=C/C(=O)N2CCC=CC2=O)cc(OC)c1OCCCCCCC(=O)NO |  |  |  | 0.9 | Active |
